Experimental data pooled from the literature.
Compare with care: the assays were run in different laboratories.
Target: Tyrosine-protein kinase ITK/TSK (ITK, Homo sapiens, UniProt Q08881)
Sequence (Q08881 1-620, as in one of the studies): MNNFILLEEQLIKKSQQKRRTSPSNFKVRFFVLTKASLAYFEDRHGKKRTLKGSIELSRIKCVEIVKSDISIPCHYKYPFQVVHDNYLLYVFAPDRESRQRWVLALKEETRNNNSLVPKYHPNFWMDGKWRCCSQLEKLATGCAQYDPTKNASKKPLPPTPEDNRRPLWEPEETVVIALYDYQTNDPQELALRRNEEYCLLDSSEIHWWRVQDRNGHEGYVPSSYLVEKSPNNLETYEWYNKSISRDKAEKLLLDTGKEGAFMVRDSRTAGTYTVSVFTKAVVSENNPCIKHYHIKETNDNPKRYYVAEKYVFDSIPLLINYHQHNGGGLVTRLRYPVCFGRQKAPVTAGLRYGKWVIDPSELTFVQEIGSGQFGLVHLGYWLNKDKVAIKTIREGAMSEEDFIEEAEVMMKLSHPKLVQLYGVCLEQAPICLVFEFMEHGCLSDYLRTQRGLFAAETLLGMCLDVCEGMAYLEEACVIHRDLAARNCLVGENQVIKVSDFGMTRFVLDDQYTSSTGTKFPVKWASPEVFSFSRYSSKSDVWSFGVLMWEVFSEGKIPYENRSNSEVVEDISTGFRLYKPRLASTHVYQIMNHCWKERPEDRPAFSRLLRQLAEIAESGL

Compound | observed | action | method | concentration | measurement | value
Nc1ncc(-c2nc(N3CCOCC3)nc(N3CCOCC3)n2)c(C(F)F)n1 | binding |  | competition with immobilised ligand | 10 µM | remaining binding | 44%
O=c1[nH]c2ccccc2n1C1CCN(Cc2ccc(-c3[nH]c4cc5ncnc5cc4nc3-c3ccccc3)cc2)CC1 | cell-free assay |  |  | 0.5 µM | remaining signal | 99.8%
Cn1cc(-c2cccc(N3CCc4c(sc5c4CC(C)(C)C5)C3=O)c2CO)cc(Nc2ccncn2)c1=O | enzyme activity | inhibitor |  | 1 µM | inhibition | 6%
CC(C)(C)c1cc(C=C(C#N)C#N)cc(Br)c1O | enzyme activity | inhibitor |  | 0.5 µM | remaining activity | 98.4%
COc1ncccc1-c1cnn2ccc(N3CCN(C(=O)OC(C)C)CC3)nc12 | binding |  | competition with immobilised ligand | 1 µM | remaining binding | 100%
N#CC1(c2ccccn2)CCN(Cc2cc(C(=O)O)c(=O)n3ccccc23)CC1 | cell-free assay |  | competition with immobilised ligand | 1 µM | remaining binding | 100%
Cc1nn(C)cc1-c1nc2c(N3CCN(Cc4ccc(Cl)cc4)CC3)c(Cl)cnc2[nH]1 | binding |  | competition with immobilised ligand | 1 µM | remaining binding | 100%
Cn1cc(-c2cc(F)cc(N3CCn4c(cc5c4CCCC5)C3=O)c2CO)cc(Nc2ccc(N3CCN(C4COC4)CC3)cn2)c1=O | enzyme activity | inhibitor |  | 0.1 µM | inhibition | 4%
Cn1cncc1[C@@](O)(COc1ccc(C#N)cc1-c1ccc(OC(F)(F)F)cc1)c1ccc(C#N)cc1 | cell-free assay |  | competition with immobilised ligand | 1 µM | remaining binding | 100%
